Measured values gathered from unrelated publications.
Compare with care: the assays were run in different laboratories. Values after ≈ are worked out from the molar mass of the structure shown.
Observed: microbial growth

`CC(=O)Oc1cccc(-n2c(/C=C/c3ccc([N+](=O)[O-])cc3)nc3ccccc3c2=O)c1` has an MIC of 64 µg/mL (≈ 150 µM) (Enterococcus faecium; broth dilution; NCTC7171).
The MIC of `CC(C)Oc1c(NC(=O)c2ccc(NC(=O)[C@H](CC(N)=O)NC(=O)c3ccc(NC(=O)c4ccc(C#N)cn4)cc3)cc2)ccc(C(=O)Nc2ccc(C(=O)O)cc2)c1O` is reported as ≤ 0.03 µg/mL (Citrobacter freundii; DSM30039).
The MIC of `COCCNc1ccc(-c2nc(-c3ccc(Oc4ccccc4)cc3)no2)cc1` is reported as > 32 µg/mL (Enterococcus faecium; broth dilution; 24 h).
`N#Cc1ccc(/C=C/c2nc3ccncc3c(=O)n2-c2cccc(O)c2)cc1` gave an MIC of 128 µg/mL (≈ 349 µM) (Enterococcus faecium; broth dilution; NCTC7171).
`O=C(O)CCc1ccccc1Oc1ccc(-c2noc(-c3ccc(O)cc3)n2)cc1` has an MIC of > 32 µg/mL (Enterococcus faecium; broth dilution; 24 h).
For `C/C(=C\c1ccc(O)cc1)C(=O)Nc1ccc(C(=O)N[C@@H](CC(N)=O)C(=O)Nc2ccc(C(=O)Nc3ccc(C(=O)Nc4ccc(C(=O)O)cc4)c(O)c3OC(C)C)cc2)cc1`, the MIC was 0.125 µg/mL (≈ 0.148 µM) (Citrobacter freundii; DSM30039).
For `O=C(O)c1cn(C2CC2)c2cc(N3CCNCC3)c(F)cc2c1=O`, the MIC was 1 µg/mL (≈ 3.02 µM) (Mycobacterium intracellulare; resazurin; ATCC23068).
With `NC(=O)c1cccc(-n2c(/C=C/c3ccc(F)cc3)nc3ccccc3c2=O)c1` the MIC was > 128 µg/mL (Enterococcus faecium; broth dilution; NCTC7171).
For `O=C(O)Cc1ccccc1Oc1ccc(-c2noc(-c3ccc(O)cc3)n2)cc1`, the MIC was > 32 µg/mL (Enterococcus faecium; broth dilution; 24 h).
`CC(C)Oc1c(NC(=O)c2ccc(NC(=O)[C@H](CC(N)=O)NC(=O)c3ccc(NC(=O)c4ccc(C#N)s4)cc3)cc2)ccc(C(=O)Nc2ccc(C(=O)O)cc2)c1O` has an MIC of ≤ 0.03 µg/mL (Citrobacter freundii; DSM30039).
`O=C(O)Cc1ccc(Oc2ccc(-c3noc(-c4ccc(O)cc4)n3)cc2)cc1` has an MIC of > 32 µg/mL (Enterococcus faecium; broth dilution; 24 h).
`CC(C)Oc1c(-n2cc(-c3ccc(NC(=O)C(CC(N)=O)NC(=O)c4ccc(NC(=O)c5ccc(C#N)cc5)cc4)cc3)nn2)ccc(C(=O)Nc2ccc(C(=O)O)cc2)c1O` (stereo not drawn) gave an MIC of 0.5 µg/mL (≈ 0.598 µM) (Citrobacter freundii; DSM30039).
With `COC(=O)CCNC(=O)c1cccc(-n2c(/C=C/c3ccc(C#N)cc3)nc3ccccc3c2=O)c1` the MIC was > 128 µg/mL (Enterococcus faecium; broth dilution; NCTC7171).
`CC(C)Oc1c(NC(=O)c2ccc(NC(=O)c3ccc(NC(=O)[C@H](CC(N)=O)NC(=O)c4ccc(NC(=O)c5ccc(C#N)s5)cc4)cc3)c(OC(C)C)c2O)ccc(C(=O)O)c1O` gave an MIC of 0.5 µg/mL (≈ 0.561 µM) (Citrobacter freundii; DSM30039).
The MIC of `CC(C)Nc1cccc(-n2c(/C=C/c3ccc(C#N)cc3)nc3ccccc3c2=O)c1` is reported as > 128 µg/mL (Enterococcus faecium; broth dilution; NCTC7171).
